Shown are actives, neighbours in structure and some others; about 2.1% of the full set was active somewhere.
LMPTP block: LMPTP phosphatase inhibitors, primary screen, biochemical, fluorescence intensity, uHTS. Low molecular weight phosphotyrosine protein phosphatase (Homo sapiens), P24666. recombinant LMPTP-A, OMFP fluorogenic substrate. inhibition, % at 20 µM. actives 0.22% (n = 360,000);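 active = compounds that cut the enzyme signal by at least half of the control window in the single-dose screen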;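 note: plate controls were DMSO wells with enzyme plus substrate for no effect and substrate without enzyme for full effect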
Target sequence (P24666 whole entry, looked up): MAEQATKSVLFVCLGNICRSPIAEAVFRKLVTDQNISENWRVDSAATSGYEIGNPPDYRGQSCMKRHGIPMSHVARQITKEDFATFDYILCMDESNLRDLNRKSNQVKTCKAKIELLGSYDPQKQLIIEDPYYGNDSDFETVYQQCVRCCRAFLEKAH
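Assay system: LMPTP-A enzyme. Input: 0.625 nM LMPTP-A final. Probe or stimulus: 400 µM OMFP. Compound dosing: single 20 µM dose. Schedule: 50 min dark incubation at room temperature. Detection: fluorescence intensity of OMFP turnover product. Read-out: percent inhibition versus substrate-only and uninhibited controls. Benchmarks: no-enzyme low control, uninhibited high control.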
Scp1 inh: Scp-1 phosphatase inhibitors, primary screen, biochemical, colorimetric, uHTS; Carboxy-terminal domain RNA polymerase II polypeptide A small phosphatase 1 (Homo …; Recombinant Scp1, phosphopeptide, malachite green phosphate absorbance; inhibition, % at 20 µM; actives 0.88% (n = 340,000);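 active = inhibition above about 50% at 20 µM, limit read from the data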;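 note: plate controls were DMSO wells with enzyme for no effect and wells lacking enzyme for full effect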
Target sequence (Q9GZU7 76-261 limits assumed): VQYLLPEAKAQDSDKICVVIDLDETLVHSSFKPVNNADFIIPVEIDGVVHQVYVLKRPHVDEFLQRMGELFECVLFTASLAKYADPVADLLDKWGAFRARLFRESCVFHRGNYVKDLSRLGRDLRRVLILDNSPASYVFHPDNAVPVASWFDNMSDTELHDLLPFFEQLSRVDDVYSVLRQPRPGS
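Test system: SCP-1 catalytic domain; Buffer or medium: Acidic Tris acetate buffer with magnesium and detergent; Also added: Phosphorylated 17-residue peptide substrate; Compound: single 20 µM dose, 1% DMSO; Schedule: enzyme reaction 45 min at room temperature, colour 5 min, stabilisation 30 min; Signal: Phosphate-binding colour reagent, absorbance read at 630 nm.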
STEP inh: STEP phosphatase inhibitors, primary screen, biochemical, fluorescence intensity, uHTS. Tyrosine-protein phosphatase non-receptor type 5 (Homo sapiens), P54829. recombinant STEP, OMFP fluorogenic substrate. inhibition, % at 20 µM. actives 0.25% (n = 360,000). AID 588621, 2011;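 active = inhibition at 20 µM, scaled per plate between control wells, above about 37%, limit read from the data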;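 note: 0% = DMSO with enzyme and substrate and 100% = substrate only without enzyme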
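System: isolated STEP enzyme; schedule: 20 min enzyme reaction at room temperature, protected from light; medium: Bis-Tris buffer pH 6.0, 2.5 mM DTT, 0.005% Tween 20; signal: fluorescence, 480/540 nm; dosing: single compound dose of 20 µM, 1% DMSO final; also added: OMFP substrate, 25 µM final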
SUMO1 PPI mod: modulators of SUMO1 protein-protein interactions, primary screen, biochemical, uHTS; Small ubiquitin-related modifier 1 (Homo sapiens), P63165; SUMO1 binding to a labelled peptide, TR-FRET, 1 h; inhibition, % at 20 µM; actives 0.33% (n = 360,000); AID 602429, 2012; in the data active = inhibition above about 37%
Target sequence (P63165 whole entry, looked up): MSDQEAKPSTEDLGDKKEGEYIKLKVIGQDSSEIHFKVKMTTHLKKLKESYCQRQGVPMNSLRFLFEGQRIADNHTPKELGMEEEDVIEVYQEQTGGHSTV
DNMT1 inh: human DNMT1 methyltransferase inhibitors, primary screen, biochemical, molecular beacon, fluorescence, HinP1I cleavage, uHTS | actives 0.83% (n = 360,000) | DNA (cytosine-5)-methyltransferase 1 (Homo sapiens), P26358 | inhibition (reported as % activation of signal), % at 10 µM; in the data active = inhibition above about 50%
GRK2 inh: compounds blocking aptamer binding on GRK2 – biochemical, human GRK2, bead flow cytometry, HTS, primary screen. actives 0.59% (n = 330,000). AID 488847, 2010. inhibition of aptamer binding, % at 10 µM. FAM-aptamer displacement from GRK2;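 active = inhibition of aptamer binding above 40%, roughly 3 SD of noise, on plates passing a quality check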;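 note: median bead fluorescence of bound FAM aptamer so fluorescent compounds give negative values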
Scp1 confirm: Scp-1 phosphatase inhibitors, retest, confirmation, biochemical, colorimetric, single concentration | recombinant SCP-1 catalytic domain, phosphate release, malachite green absorbance | inhibition, % at 20 µM | actives 61% (n = 2,500) | AID 540281, 2011 | shares compounds with Scp1 inh;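 active = inhibition of at least 30% at 20 µM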;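 note: plate controls were DMSO with enzyme for no effect and buffer wells lacking enzyme for full effect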
MG interference: colorimetric readout interference by compounds, confirmation, artefact control for Scp-1 inhibitor project, biochemical, single concentration. shares compounds with Scp1 inh. Colorimetric interference counterscreen, malachite green absorbance 630 nm. apparent inhibition (interference), % at 20 µM. 2,500 tested, under 10 active. AID 540313, 2011;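 active = inhibition of at least 30% at 20 µM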;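 note: compounds added after enzyme reaction finished so only phosphate colour detection is probed; plate controls were DMSO wells with completed Scp-1 reaction for no effect and substrate wells lacking enzyme for full effect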
Scp1 DSF: Scp-1 binding by thermal shift, confirmation, orthogonal assay for Scp-1 inhibitor project, biophysical, differential scanning fluorimetry; thermal shift relative to vanadate control, % at 40 µM; actives 25% (n = 1,500); AID 540329, 2011; shares compounds with Scp1 inh; Recombinant SCP1, Sypro Orange thermal shift Tm;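 active = substances whose mean melting-temperature shift, as a percentage of the reference inhibitor's shift, reaches about 5.3%, limit read from the data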;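 note: 0% = Tm of DMSO wells and 100% = Tm with sodium orthovanadate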
DNMT1 interf DR: spectral interference with molecular beacon fluorescence, dose response, artefact control for DNMT1 inhibitor project, biochemical, fluorescent molecular beacon | shares compounds with DNMT1 inh | spectral interference counter-screen | IC50, µM | 200 tested, under 10 active | AID 602382, 2012
DNMT1 confirm: DNMT1 methyltransferase inhibitor retest, confirmation, biochemical, molecular beacon, fluorescence, single concentration; shares compounds with DNMT1 inh; DNMT1 molecular beacon HinP1I cleavage; inhibition, % at 10 µM; actives 8% (n = 2,300); AID 602385, 2012;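 active = average inhibition of at least 30% in the single-concentration confirmation test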
Beacon interf: beacon fluorescence artifact counter-screen. shares compounds with DNMT1 inh. DNMT1 molecular beacon spectral interference counterscreen, fluorescence 485/520. activation (fluorescence interference), % at 10 µM. actives 1% (n = 2,300);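 active = activation of at least 30% at 10 µM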;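 note: DNMT1 catalytic domain with a HinP1I cleavage step and a FAM/dabcyl DNA beacon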
STEP conf: STEP phosphatase inhibitor hit confirmation, biochemical, fluorescence intensity, single concentration; inhibition, % at 20 µM; shares compounds with STEP inh; recombinant STEP, OMFP fluorogenic substrate; actives 32% (n = 520);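 note: 0% = enzyme with substrate plus DMSO and 100% = substrate without enzyme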
The depositor's hits bear a star; . = no result shown. Unless noted, the rule behind the calls is not given here.

SMILES	LMPTP block	Scp1 inh	STEP inh	SUMO1 PPI mod	DNMT1 inh	GRK2 inh	DNMT1 confirm	Beacon interf	others
O=C(CC1OC(=O)c2ccccc21)NNC(=O)c1ccc(F)cc1 (stereo not drawn)	-1	-9	-1	1	-2	5	.	.	Scp1 confirm=-12;MG interference=-15
S=c1[nH]nc(COc2ccccc2)n1Cc1ccccc1	-2	4	2	1	6	3	.	.
O=C(N/N=C\c1ccc(OC(=O)c2cccs2)cc1)c1ccc(Cl)cc1	94*	96*	94*	6	43	0	.	.	Scp1 confirm=81*;MG interference=-12;Scp1 DSF=-24;STEP conf=6
S=C(c1ccccc1)N1CCN(C(=S)c2ccccc2)CC1	-1	-7	3	-1	-2	0	.	.
Cn1nc([N+](=O)[O-])c2c(-c3nc4ccccc4s3)c(N)n(C3CCCCC3)c2c1=O	3	6	10	-8	62*	0	1	5
O=C1CC(c2ccc(S(=O)(=O)Nc3cc(C(F)(F)F)cc(C(F)(F)F)c3)cc2)CN1 (stereo not drawn)	2	-4	-3	0	-1	0	.	.	Scp1 confirm=-5;MG interference=-8
C[N+]1=C(/C=C/Nc2ccccc2Cl)C(C)(C)c2ccccc21	0	99*	1	-6	0	1	.	.	Scp1 confirm=79*;MG interference=-15;Scp1 DSF=-12
CCC1NC(=O)c2ccccc2N1c1cccc(Cl)c1 (stereo not drawn)	1	-4	-2	4	-1	1	.	.
CCOC(=O)CNC(=O)C1COc2ccccc2O1 (stereo not drawn)	-1	-4	-1	-4	-1	1	.	.
Cc1ccc(-n2nc3ccc(NC(=O)c4ccco4)cc3n2)cc1	3	-12	3	29	36	0	.	.
CCN(CCO)c1ncnc2onc(-c3ccc(F)cc3)c12	-2	-10	-1	-1	-4	0	.	.
N#C/C(=C/c1ccccc1)c1nn(CCO)c(N)c1C#N	0	-9	1	-6	-9	0	.	.
Cc1ccc2cc(C#N)c(SCC(=O)NNC(=O)Cc3ccccc3)nc2c1	0	0	-1	-5	45	.	-1	-5
Cc1ccc(C(=O)Nc2cccc(C(F)(F)F)c2)cc1Nc1cncnc1	0	-1	-5	0	7	0	.	.
COc1cccc(OC)c1C(=O)OCC(=O)NCCCc1ccccc1	-1	-11	2	-2	-1	0	.	.
Nc1nc(SCC(=O)Nc2ccccc2C(F)(F)F)[nH]c(=O)c1-c1ccccc1	0	-3	-1	-5	-4	6	.	.
CCc1nc(Nc2ccncc2)c2oc3ccccc3c2n1	0	-1	-2	1	51*	2	21	5
CNc1[nH]c(=O)[nH]c(=O)c1N=Nc1cc(Cl)ccc1Cl	3	108*	48*	-6	4	0	.	.	Scp1 confirm=73*;MG interference=-11;Scp1 DSF=-6;STEP conf=16
Cc1nnn(-c2nonc2N)c1C(=O)N/N=C/c1ccccc1O	36	51*	11	3	79*	0	12	-1	Scp1 confirm=64*;MG interference=-12;Scp1 DSF=-4
CC1=C(C(=O)OC(C)C)C(c2ccc(Cl)cc2)n2c(s/c(=C\c3ccc(OCC(=O)O)cc3)c2=O)=N1 (stereo not drawn)	12	56*	11	97*	86*	0	.	.	Scp1 confirm=49*;MG interference=-22;Scp1 DSF=4;STEP conf=52*
CC(=O)c1ccc2c(c1)C1C=CCC1C(c1ccc(S(=O)(=O)N3CCOCC3)cc1)N2 (stereo not drawn)	3	-1	-2	19	-49	1	.	.
c1coc(-c2nnc3sc(Cc4cccs4)nn23)c1	26	86*	4	19	67*	2	0	-1	Scp1 confirm=61*;MG interference=-11;Scp1 DSF=1
O=S(=O)(/N=S1\CC=CCN1S(=O)(=O)c1ccccc1)c1ccccc1 (stereo not drawn)	1	-4	7	3	1	.	.	.
CC1CCCCC1NC(=O)CSc1nnc(-c2ccco2)n1N (stereo not drawn)	-1	.	2	2	-3	.	.	.
O=C(O)c1ccc(/C=N/NC(=O)c2cc3c(ccc4ccccc43)o2)cc1	67*	79*	98*	15	0	0	.	.	Scp1 confirm=71*;MG interference=-9;Scp1 DSF=1;STEP conf=7
Cc1c(C)n(C(=O)CSc2nc3ccccc3[nH]2)c2ccccc12	15	98*	84*	1	100*	7	13	-2	Scp1 confirm=60*;MG interference=-8;Scp1 DSF=5.8*;STEP conf=52*
CCCCCc1nnc(NC(=O)Cc2cccs2)s1	6	68*	9	4	59*	8	10	2	Scp1 confirm=85*;MG interference=1;Scp1 DSF=6.3*
Cc1c(CCC(=O)O)c(=O)oc2c(C)c(OCc3cc4c(cc3Cl)OCO4)ccc12	77*	59*	94*	81*	2	9	.	.	Scp1 confirm=39*;MG interference=-21;Scp1 DSF=-36;STEP conf=51*
C[C@H]1CCCCO[C@H](CN(C)Cc2ccccc2)[C@@H](C)CN([C@@H](C)CO)C(=O)c2cc(NC(=O)CCC(F)(F)F)ccc2O1	0	.	1	2	65*	.	5	4
